Measured values taken from ChEMBL document CHEMBL1151199, “5-methylcoumaranones from Mutisia friesiana and their bioactivity” (2004).
Active and inactive are the calls of the source. No cut-off for these calls is given here.

What was measured:
Staphylococcus aureus [1] = experiment: Antibacterial activity against Staphylococcus aureus ATCC 29213 at 100 ug/disk after 48 hrs by standard paper sensitivity disk-agar plate method; assay type: functional; details: ATCC 29213, 48 h, read-out: IZ
How it was run: (§1)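 Agar in Petri dishes inoculated with the test organism (E. coli ATCC 25922, S. aureus ATCC 29213 or C. albicans BE 138/99). Samples were loaded at 100 µg per 5 mm paper disk, and the disks were placed on the agar. The read-out was the diameter of the inhibition zone in mm.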

Candida albicans = experiment: Antifungal activity against Candida albicans BE 138/99 at 100 ug/disk after 48 hrs by standard paper sensitivity disk-agar plate method; assay type: functional, organism-based; how it was run: as §1
Cladosporium cucumerinum [2] = experiment: Antifungal activity against Cladosporium cucumerinum at 100 ug/spot after 2 to 3 days by bioautographic assay; assay type: functional
How it was run: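 Each sample was dissolved at 10 mg ml-1 in CH2Cl2, and 10 µL was spotted onto a TLC plate by graduated capillary, giving 100 µg/spot. The plate was then assayed bioautographically against Cladosporium cucumerinum. Benomyl served as the reference fungicide, applied at 10 µg/spot. The read-out was the inhibition zone in mm.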

Escherichia coli = experiment: Antibacterial activity against Escherichia coli ATCC 25922 at 100 ug/disk after 48 hrs by standard paper sensitivity disk-agar plate method; assay type: functional, organism-based; how it was run: as §1
Cladosporium cucumerinum [3] = experiment: Antifungal activity against Cladosporium cucumerinum at 10 ug/spot after 2 to 3 days by bioautographic assay; assay type: functional
How it was run: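 TLC bioautography: samples spotted onto a TLC plate with graduated capillaries and assayed against the plant pathogen Cladosporium cucumerinum. Activity is read as the diameter (mm) of the inhibition zone around the spot. Benomyl served as the reference fungicide.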

Staphylococcus aureus [4] = experiment: Antibacterial activity against Staphylococcus aureus ATCC 29213 at 10 ug/disk after 48 hrs by standard paper sensitivity disk-agar plate method; assay type: functional; details: ATCC 29213, 48 h, read-out: IZ

Structure (SMILES) | zone of inhibition at 100 µg/disc (Staphylococcus aureus [1]) [mm] | Activity (Candida albicans) | inhibition zone (IZ) (Cladosporium cucumerinum [2]) [mm] | Activity (Escherichia coli) | inhibition zone (IZ) (Cladosporium cucumerinum [3]) [mm] | zone of inhibition at 10 µg/disc (Staphylococcus aureus [4]) [mm]
CC(C)=CCC/C(C)=C/CC1(O)Oc2cccc(C)c2C1=O (stereo not drawn) [MUTISICOUMARANONE A] | 10 | inactive | 8 | inactive | – | –
CC(C)=CC(O)C(=O)/C(C)=C/CC/C(C)=C/CC1(O)Oc2cccc(C)c2C1=O (stereo not drawn) [MUTISICOUMARANONE B] | 10 | inactive | 14 | inactive | – | –
CCCCNC(=O)n1c(NC(=O)OC)nc2ccccc21 [BENOMYL] | – | – | – | – | 20 | –
C/C(=C\CC1(O)Oc2cccc(C)c2C1=O)CC/C=C(\C)C(=O)/C=C/C(C)(C)O (stereo not drawn) [MUTISICOUMARANONE C] | 10 | inactive | 14 | inactive | – | –
CC(C)=CCC(O)/C(C)=C/CC/C(C)=C/CC1(O)Oc2cccc(C)c2C1=O (stereo not drawn) [MUTISICOUMARANONE D] | 10 | inactive | 10 | inactive | – | –
CC1(C)S[C@@H]2[C@H](NC(=O)[C@H](N)c3ccccc3)C(=O)N2[C@H]1C(=O)O [AMPICILLIN] | – | – | – | – | – | 14
